Experimental data from publication PMC2947195 (Biochemical Journal, 2010).
Positions count from the first letter of the chain named.

Experiments:
Assay type in all cases: cell-based
wt hRFC = molecular target: T1, wt hRFC (Homo sapiens, UniProt P41440); assay: [3H]MTX transport kinetics
T1 sequence (P41440 1-591): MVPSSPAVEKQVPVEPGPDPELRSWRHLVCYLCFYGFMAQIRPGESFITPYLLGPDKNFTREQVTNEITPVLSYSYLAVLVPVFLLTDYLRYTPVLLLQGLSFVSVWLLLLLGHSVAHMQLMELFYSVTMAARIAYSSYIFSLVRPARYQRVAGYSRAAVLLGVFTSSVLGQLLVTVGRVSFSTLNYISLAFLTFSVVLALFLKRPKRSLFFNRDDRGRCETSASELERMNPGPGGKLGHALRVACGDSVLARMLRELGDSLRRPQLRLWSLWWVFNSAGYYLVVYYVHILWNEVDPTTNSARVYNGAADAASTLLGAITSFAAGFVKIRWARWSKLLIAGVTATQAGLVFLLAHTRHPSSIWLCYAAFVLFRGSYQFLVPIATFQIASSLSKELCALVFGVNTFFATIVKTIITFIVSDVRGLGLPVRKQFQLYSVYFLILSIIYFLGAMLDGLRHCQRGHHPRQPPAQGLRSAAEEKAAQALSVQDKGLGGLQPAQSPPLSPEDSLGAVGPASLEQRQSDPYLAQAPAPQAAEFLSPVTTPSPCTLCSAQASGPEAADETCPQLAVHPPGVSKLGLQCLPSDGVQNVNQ
Outline: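 Human hRFC-null K500E (K562 subline) cells were electroporated (155 V, 1000 μF) with wt or Ser313-mutant hRFC. Stable clones were selected in soft agar with G418 (1 mg/ml). [3H]MTX uptake was measured over 180 s in HBSS at 37 °C in a shaking water bath and expressed as pmol/mg protein (Lowry). Kt and Vmax came from Lineweaver–Burk plots, with Vmax normalized to densitometric Western blot hRFC levels. Three experiments, means±S.E.M.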

cl-N6/C6 hRFC = molecular target: T2, cl-N6/C6 hRFC (Homo sapiens, UniProt P41440, C220S/C246S/C30S/C33S/C365S/C396S/C458S); assay: [3H]MTX uptake in R5 HeLa cells co-transfected with cysteine-less half-molecules; settings: 0.5 μM [3H]MTX
T2 sequence (P41440 1-591 C30S/C33S/C220S): T1 sequence (P41440 1-591) with C30S, C33S, C220S
T2 sequence (P41440 227-537 C246S/C365S/C396S/C458S limits assumed): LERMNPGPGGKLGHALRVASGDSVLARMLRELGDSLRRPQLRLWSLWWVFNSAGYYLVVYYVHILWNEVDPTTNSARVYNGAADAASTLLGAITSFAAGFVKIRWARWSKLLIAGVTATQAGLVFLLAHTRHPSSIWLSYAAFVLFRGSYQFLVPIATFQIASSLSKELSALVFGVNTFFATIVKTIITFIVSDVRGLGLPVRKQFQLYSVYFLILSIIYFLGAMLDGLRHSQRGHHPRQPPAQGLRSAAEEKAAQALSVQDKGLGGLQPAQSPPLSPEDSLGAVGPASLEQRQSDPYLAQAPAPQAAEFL

[1] = molecular target: T3, S313F hRFC (Ser^313 replaced with phenylalanine) (Homo sapiens, UniProt P41440, S313F); assay: [3H]MTX uptake in transiently transfected R5 HeLa cells
T3 sequence (P41440 1-591 S313F): T1 sequence (P41440 1-591) with S313F
Outline: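 Human R5 HeLa cells (transport-defective) were transiently transfected with Lipofectamine Plus, split at 24 h and assayed 24 h later. Uptake of 0.5 μM [3H]MTX ran for 2 min at 37 °C in HSM buffer (20 mM Hepes, 235 mM sucrose, pH 7.14 with MgO). Uptake was stopped with ice-cold PBS and cells solubilized in 0.5 M NaOH. Values in pmol/mg protein were normalized to HA-blot hRFC levels. Three experiments, means±S.E.M.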

CN(Cc1cnc2nc(N)nc(N)c2n1)c1ccc(C(=O)N[C@@H](CCC(=O)O)C(=O)O)cc1 [MTX, methotrexate]
Vmax (normalized)/Kt (wt hRFC): 2.44
Kt (wt hRFC; K500E stable transfectant, mean±S.E.M., n=3): 1.89 ± 0.43 µM
Normalized Vmax (wt hRFC; Vmax normalized to relative hRFC level on Western blots): 4.62±0.37
MTX uptake relative to residual level in R5 cells (cl-N6/C6 hRFC): ~ 3 fold
decrease of MTX transport compared with wt-N6/C6 (cl-N6/C6 hRFC): ~ 40%
MTX transport [1]: abolished
